This is an account of results in ChEMBL document CHEMBL2086391, “Structure based molecular design, synthesis and biological evaluation of α-pyrone analogs as anti-HSV agent” (Bioorg Med Chem Lett, 2012).

Converted amounts (≈) assume the structure as drawn. The source made the active and inactive calls. The rule behind the calls is not given here.

Series [1] has as its system Human alphaherpesvirus 1. The series is described as follows: Antiviral activity against HSV-1F ATCC 733 infected in african green monkey Vero cells assessed as inhibition of virus yield at 20 ug/ml after 3 days by MTT assay. The settings on record: Human alphaherpesvirus 1, ATCC 733, Vero, 72 h. It counts as functional. (Formazan colour is commonly taken as a measure of viable cells.)

For series [2], the system named is Human herpesvirus 2 strain G. The series is described as follows: Antiviral activity against HSV-2G ATCC 734 infected in african green monkey Vero cells after 2 to 3 days by plaque reduction assay. Particulars: Human alphaherpesvirus 2, ATCC 734, Vero. Format: functional, organism-based. The gist of the method: (§1)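 Vero cells infected at MOI 0.5 (HSV-1 or HSV-2), with serial compound dilutions in EMEM, held 1–2 h at room temperature. Cells then washed and overlaid with methylcellulose. Plaques stained with crystal violet after 2–3 days. Acyclovir and 0.1% DMSO served as controls. EC50 (50% plaque reduction) interpolated from dose-response curves.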
For orientation: Plaques are areas of infected cells; plaque reduction assays count them against a control.

Series [3] can be described thus: Cytotoxicity against african green monkey Vero cells after 2 days by MTT assay. Format: cell-based. The settings on record: chlorocebus sabaeus. The procedure, abridged:
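Vero cells plated at 1.0 × 10^5 cells/ml and exposed in triplicate to a range of compound concentrations, with 0.1% DMSO as negative control. After 2 days at 37 °C, 5% CO2, MTT added for 4 h. Formazan dissolved in 0.04 N HCl/isopropanol and read at 570 nm (reference 690 nm). % viability taken against media control; CC50 in µg/ml.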

The subject of series [4] is Human immunodeficiency virus. Kind of series: Antiviral activity against HIV infected in human MT4 cells by MTT assay. Format: functional, organism-based.
A short description of series [5]: Selectivity index, ratio of CC50 for african green monkey Vero cells to EC50 for HSV-1F ATCC 733 by plaque reduction assay. It counts as toxicity, cell-based. The settings on record: read-out: Ratio CC50/EC50. The gist of the method: (§2)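 SI derived from the Vero CC50 (MTT) divided by the plaque-reduction EC50 against the named HSV strain (MOI 0.5, methylcellulose overlay, crystal violet count after 2–3 days).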

Series [6] deals with Human alphaherpesvirus 1. The series is described as follows: Antiviral activity against HSV-1F ATCC 733 infected in african green monkey Vero cells after 2 to 3 days by plaque reduction assay. Format: functional, organism-based. Particulars: Human alphaherpesvirus 1, ATCC 733, Vero. The gist of the method:
as §1

In series [7] the test system is Human alphaherpesvirus 1. The series is described as follows: Antiviral activity against HSV-1F ATCC 733 infected in african green monkey Vero cells assessed as inhibition of virus induced cytopathic effect after 3 days by MTT assay. Format: functional, organism-based. Particulars: Human alphaherpesvirus 1, ATCC 733, Vero, 72 h. The procedure, abridged: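 Vero cells seeded at 1.0 × 10^5 cells/ml, held 6 h at 37 °C, 5% CO2, then infected with virus at 0.5 MOI for 1 h. Serial compound concentrations added in triplicate, with 0.1% DMSO and acyclovir controls. MTT read after 3 days at 37 °C. % inhibition taken from test, virus-control and cell-control absorbances. EC50 is 50% inhibition of virus-induced CPE; experiment repeated three times.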
For orientation: Damage to the host cells serves as the signal in cytopathic effect assays.

A short description of series [8]: Selectivity index, ratio of CC50 for african green monkey Vero cells to EC50 for HSV-1F ATCC 733. Format: toxicity, cell-based. Particulars: read-out: Ratio CC50/EC50. The gist of the method: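 SI computed as CC50/EC50. CC50 from the 2-day MTT viability assay on Vero cells; EC50 from the 3-day MTT assay of HSV-1 cytopathic effect (MOI 0.5). Both in µg/ml.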

The nature of series [9]: Selectivity index, ratio of CC50 for african green monkey Vero cells to EC50 for HSV-2G ATCC 734 by plaque reduction assay. It counts as toxicity, cell-based. Particulars: read-out: Ratio CC50/EC50. The procedure, abridged: as §2

In general, inhibition refers to the change of the read-out against control, counted positive when it falls. One may read the EC50 as the midpoint of the concentration-response curve. One may read the CC50 as the concentration that lowers cell viability or growth by half. With `Nc1nc2c(ncn2COCCO)c(=O)[nH]1` [ACYCLOVIR], the inhibition at 20 µg/mL in the series on Human alphaherpesvirus 1 [1] stood at 94%. A half-maximal response in [2] (EC50) required 1.8 µg/mL (≈ 7.99 µM). The molecule further yielded a CC50 at 48 h in [3] of 130 µg/mL (≈ 577 µM).
Take `O=C(Nc1ccc(Br)cc1)c1c(N2CCCC2)cc(-c2ccccc2)oc1=O`: the outcome in series [4] was inactive.
On to `O=C(Nc1ccc(F)cc1)c1c(N2CCCC2)cc(-c2ccccc2)oc1=O`, for which the result in series [4] was inactive.
Same read-out and setting: the entry for `O=C(NCCO)c1c(N2CCCC2)cc(-c2ccc(F)cc2)oc1=O` is “inactive”.
For the molecule `O=C(NCCO)c1c(N2CCCCC2)cc(-c2ccccc2)oc1=O`, the results for the selectivity ratio in series [5], in series [8] and in [9] were 12.8, 7.1 and 3.6, respectively. In the series on Human alphaherpesvirus 1 [1], the inhibition at 20 µg/mL was determined as 89%. Also, the EC50 was found to be 4.1 µg/mL (≈ 12 µM) in the series with Human alphaherpesvirus 1 [6], 7.4 µg/mL (≈ 21.6 µM) with Human alphaherpesvirus 1 [7] and 14.5 µg/mL (≈ 42.3 µM) in series [2]. This molecule also showed a CC50 at 48 h in series [3] of 52.5 µg/mL (≈ 153 µM). In [4], the outcome was inactive.
As for `Cc1ccc(NC(=O)c2c(N3CCCC3)cc(-c3ccccc3)oc2=O)cc1`, the inhibition at 20 µg/mL in the series with Human alphaherpesvirus 1 [1] is 62%. The half-maximal effective concentration (EC50) with Human alphaherpesvirus 1 [7] was found to be 20.9 µg/mL (≈ 55.8 µM). Besides, in series [8], the selectivity ratio was 2.7. The molecule also had a CC50 at 48 h in [3] of 56.5 µg/mL (≈ 151 µM). The result in series [4] was inactive.
As for `O=C(NCCO)c1c(N2CCCC2)cc(-c2ccccc2)oc1=O`, the inhibition at 20 µg/mL with Human alphaherpesvirus 1 [1] was 70%. Further, the EC50 in the series with Human alphaherpesvirus 1 [7] was 9.7 µg/mL (≈ 29.5 µM). Also, the selectivity ratio in series [8] is 3.1. This molecule gave a half-maximal cytotoxic concentration (CC50) at 48 h in series [3] of 30 µg/mL (≈ 91.4 µM). For the same molecule, the outcome in [4] was inactive.
In the case of `O=C(Nc1ccccc1)c1c(N2CCCC2)cc(-c2ccccc2)oc1=O`, the inhibition at 20 µg/mL in the series on Human alphaherpesvirus 1 [1] is 79%. Moreover, the concentration for a half-maximal effect (EC50) in the series with Human alphaherpesvirus 1 [7] was found to be 12.5 µg/mL (≈ 34.7 µM). In addition, the selectivity ratio in [8] was found to be 3. The molecule also came in with a CC50 at 48 h in series [3] of 37.5 µg/mL (≈ 104 µM). In series [4], the result was inactive.
In the case of `O=C(NCCO)c1c(N2CCCCC2)cc(-c2ccc(F)cc2)oc1=O`, in [4], the outcome was inactive.
For `O=C(Nc1ccc(Cl)cc1)c1c(N2CCCC2)cc(-c2ccccc2)oc1=O`, the outcome in [4] was inactive.
